Measurements as given in PMC4066744 (Nucleic Acids Research, 2014).
Values belong to the molecule of their own block, whether it stands above or below them.

Tests used:
[1] = biological target: KIX domain from mouse CBP 586-672 (mouse) (UniProt P45481); experiment: fluorescence polarisation
[2] = biological target: KIX domain of CBP/p300 (mouse CBP 586–672) (Mus musculus, UniProt P45481); assay type: binding; details: for decrease in affinity for the KIX domain relative to native E2A AD2–1: mutant peptide versus wild-type E2A AD2–1, fluorescence anisotropy titration
Sequence of KIX domain of CBP/p300 (mouse CBP 586–672) (P45481 586-672): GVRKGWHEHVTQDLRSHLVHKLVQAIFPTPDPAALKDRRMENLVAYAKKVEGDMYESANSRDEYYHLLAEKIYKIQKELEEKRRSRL
Procedure, shortened: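 Mouse CBP KIX (586–672), E. coli BL21(DE3)-expressed, purified, with final size exclusion in 20 mM MES pH 6.0, 1 mM β-mercaptoethanol (same buffer for titration). KIX spiked with 100 nM FITC-peptide titrated into that peptide. Ex 492/em 523 nm; three readings per injection averaged. Kd from quadratic one-site fit plus linear non-specific term. Mutant-peptide series run in triplicate; mean ± standard error.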

[3] = biological target: KIX^ΔPCETsite (Phe612Ala/Asp622Ala/Arg624Ala/Lys667Glu quadruple KIX mutant) (Mus musculus, UniProt P45481, D622A/F612A/K667E/R624A); assay type: binding; details: 250 μM versus 17 μM
Sequence of KIX^ΔPCETsite (Phe612Ala/Asp622Ala/Arg624Ala/Lys667Glu quadruple KIX mutant) (P45481 586-672 F612A/D622A/R624A/K667E): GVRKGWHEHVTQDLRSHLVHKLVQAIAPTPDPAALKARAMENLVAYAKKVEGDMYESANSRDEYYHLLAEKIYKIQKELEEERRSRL

[4] = biological target: KIX domain from mouse CBP 586-672 (mouse, UniProt P45481 586-672); experiment: NMR titration
Sequence of KIX domain from mouse CBP 586-672 (P45481 586-672): as the sequence (P45481 586-672) above

Sequence of KIX domain from mouse CBP 586-672 (mouse) (P45481 586-672): as above

Molecule: E2A AD2-1 Ile401Ala FITC-labelled synthetic mutant peptide (from UniProt P15923 394-407)
Kd [1]: 106 µM

Molecule: Ac-EDHLDEAIHVLRSHAVGTAGDMHTLLP-NH2 [E2A AD2–1/2]
Kd [2]: 21 ± 3 µM

Molecule: Ac-EDHLDEAIHVLRSHY-NH2 [E2A AD2–1 (C-terminal tyrosine)]
Kd [2]: 21 ± 5 µM

Molecule: Ac-EDHADEAIHVLRSH-NH2 (N-terminus and C-terminus assumed) [E2A AD2–1 Leu397Ala]
decrease in affinity for the KIX domain relative to native E2A AD2–1 [2]: 6 fold

Molecule: E2A AD2-1 Ala400Leu FITC-labelled synthetic mutant peptide (from UniProt P15923 394-407)
Kd [1]: 7.2 µM

Molecule: E2A AD2-1 Leu397Ala FITC-labelled synthetic mutant peptide (from UniProt P15923 394-407)
Kd [1]: 102 µM

Molecule: EDHLDEAIHVLRSHAVGTAGDMHTLLP [Unfused recombinant E2A AD2-1/2 (E2A residues 394-420)]
binding result [4]: binds

Second part, the molecule after the results:

Kd [1]: 13.5 µM
Molecule: E2A AD2-1 His402Ala FITC-labelled synthetic mutant peptide (from UniProt P15923 394-407)

decrease in affinity of KIX^ΔPCETsite mutant relative to native KIX [3]: 15 fold
Molecule: Ac-EDHLDEAIHVLRSH-NH2 [E2A AD2–1]

Kd [1]: 86 µM
Molecule: E2A AD2-1 Leu404Ala FITC-labelled synthetic mutant peptide (from UniProt P15923 394-407)

decrease in affinity for the KIX domain relative to native E2A AD2–1 [2]: approximately 5 fold
Molecule: Ac-EDHLDEAIHVARSH-NH2 (N-terminus and C-terminus assumed) [E2A AD2–1 Leu404Ala]
